Experimental data published in ChEMBL document CHEMBL1149165, “Significant differences in biological parameters between prodrugs cleavable by carboxypeptidase G2 that generate 3,5-difluoro-phenol and -aniline nitrogen mustards in gene-directed enzyme prodrug therapy systems” (J Med Chem, 2004).

Legend:
[1] = The chemical half-life by HPLC; type: ADME
Outline: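 10 mM DMSO stocks diluted 100-fold to 100 µM in 100 mM Tris-HCl pH 7.3 with 260 µM ZnCl₂. Remaining parent measured over time by isocratic reverse-phase HPLC (phenyl column, 0.1% TFA with 65-85% methanol, 250-275 nm), using repeat or delayed injections. Half-life from one-phase exponential decay fit, maximum 1 and minimum 0.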

MDA-MB-361 = test: Ratio of the IC50 in thebeta-Gal- and CPG2-expressing cell line; type: functional, Homo sapiens
Outline: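 Degree of activation: IC50 in β-Gal-expressing MDA MB 361 cells divided by IC50 in stCPG2(Q)3-expressing cells. Both IC50s are from sulforhodamine-B regrowth assays after two-stage prodrug exposure, fitted to a log dose-effect sigmoid.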

[2] = substrate: O=C(O)CCC[C@H](NC(=O)Nc1cc(F)c(N(CCCl)CCCl)c(F)c1)C(=O)O; test: Michaelis-Menten constant towards carboxypeptidase G2 enzyme; conditions: Pseudomonas aeruginosa
Outline: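 CPG2 (50 mU) with prodrug at 5-50 µM in 5 µM steps, diluted from DMSO concentrates into 100 mM Tris-HCl pH 7.3 with 260 µM ZnCl₂, 37 °C. Remaining prodrug measured by isocratic reverse-phase HPLC (phenyl column, 0.1% TFA/methanol, 250-275 nm) at 0, 5, 10, 15 and 20 min.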

For `O=C(O)CCC[C@H](NC(=O)Oc1cc(F)c(N(CCCl)CCCl)c(F)c1)C(=O)O`, the half-life [1] was 45 min.

With `CS(=O)(=O)OCCN(CCCl)c1c(F)cc(OC(=O)N[C@@H](CCCC(=O)O)C(=O)O)cc1F` the Degree of activation (MDA-MB-361) was 0.9 fold.

B1: Carboxypeptidase G2 (Pseudomonas aeruginosa (strain ATCC 15692 / PAO1 / 1C / PRS 101 / LMG12228)), Q9I056 (protein)
chain: MHARRLPRLLPLALAFLLSPAAFAADTPAAELLRQAEAERPAYLDTLRQLVAVDSGTGQAEGLGQLSALLAERLQALGAQVRSAPATPSAGDNLVATLDGTGSKRFLLMIHYDTVFAAGSAAKRPFREDAERAYGPGVADAKGGVAMVLHALALLRQQGFRDYGRITVLFNPDEETGSAGSKQLIAELARQQDYVFSYEPPDRDAVTVATNGIDGLLLEVKGRSSHAGSAPEQGRNAILELSHQLLRLKDLGDPAKGTTLNWTLARGGEKRNIIPAEASAEADMRYSDPAESERVLADARKLTGERLVADTEVSLRLDKGRPPLVKNPASQRLAETAQTLYGRIGKRIEPIAMRFGTDAGYAYVPGSDKPAVLETLGVVGAGLHSEAEYLELSSIAPRLYLTVALIRELSAD
With B1 the Km [2] was 7.7 µM.
